In all, about 300,000 compounds went through this assay and about 120 (0.04%) were called active.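 Rule for the calls: active = more than half of replicate wells score below -50%, meaning over 50% inhibition versus plate controls; inconclusive = some replicates but at most half score below -50%; inactive = no replicate scores below -50%.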 The sample as a whole holds a higher share of actives than the screen did.

Chain of Glycogen synthase kinase-3 beta (Homo sapiens) (P49841 whole entry, looked up): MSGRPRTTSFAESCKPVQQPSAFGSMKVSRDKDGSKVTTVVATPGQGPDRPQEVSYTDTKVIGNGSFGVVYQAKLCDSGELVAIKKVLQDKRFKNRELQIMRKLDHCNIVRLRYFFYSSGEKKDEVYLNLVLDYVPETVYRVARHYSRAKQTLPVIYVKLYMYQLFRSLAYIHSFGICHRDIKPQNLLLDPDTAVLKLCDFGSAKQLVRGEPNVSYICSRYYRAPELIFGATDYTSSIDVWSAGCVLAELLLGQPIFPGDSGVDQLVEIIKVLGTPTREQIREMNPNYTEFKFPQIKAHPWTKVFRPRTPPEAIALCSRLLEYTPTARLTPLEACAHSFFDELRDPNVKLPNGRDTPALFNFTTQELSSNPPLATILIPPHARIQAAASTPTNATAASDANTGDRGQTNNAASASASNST

The assay concerns the target Glycogen synthase kinase-3 beta (Homo sapiens) (UniProt P49841). The experiment in a line: human GSK3beta kinase inhibitors, primary screen, biochemical, cell-free homogeneous, HTS (AID 2097).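 Note: 0% = median DMSO wells and -100% = median GW8510 positive control wells.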 To be noted: GST-GSK3beta kinase, ADP-Glo luminescence, 60 min; at 10 µM; stronger effect = lower value. Put shortly: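 Test system – GST-tagged human GSK3beta kinase, cell-free · Incubation – 60 min enzyme reaction, room temperature · Signal – ADP-Glo luminescence · Also added – peptide substrate and ATP at 25 µM · Controls – DMSO neutral wells and GW8510 at 20 µM as positive · Buffer or medium – Tris/MgCl2 kinase buffer · Measure – Luminescence-derived activity versus plate DMSO and GW8510 wells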
For orientation: In ADP-Glo the light output rises with the ADP produced.
Turning to `O=C1CCN(CCc2ccccc2)CCN1CCOc1ccccc1`, the activity score (negative = inhibition) was 3.91% (inactive).

Regarding `O=C(NCc1cccnc1)c1cc(S(=O)(=O)N2CCOCC2)c(Cl)cc1Cl`, the activity score (negative = inhibition) was -0.415% (inactive).

In the case of `COc1ccc(CCC(C)N2CCc3ccccc3C2)cc1` (stereo not given), the activity score (negative = inhibition) is 3.34% (inactive).

In the case of `CC(=O)Nc1ccccc1OC(C)C(=O)N1CCC(C)CC1` (stereo not given), the activity score (negative = inhibition) was 0.974% (inactive).

Consider `Cc1ccc(NC(=O)Cn2cccc2C2=NC(c3ccccc3)CO2)c(C)c1` (stereo not given), for which the activity score (negative = inhibition) is -1.16% (inactive).

On to `COc1ccc(-n2nc(C(=O)NCC(=O)N3CCCCCC3)c3ccccc3c2=O)cc1Cl`, for which the activity score (negative = inhibition) is -0.439% (inactive).

As for `O=C(Cc1ccccc1)NCC1OCCc2ccccc21` (stereo not given), the activity score (negative = inhibition) was 1.24% (inactive).

As to `COc1ccc(S(=O)(=O)NCCCCOc2ccc(Cl)cc2)cc1`, the activity score (negative = inhibition) was -0.131% (inactive).

`CSCCNCc1cn(-c2ccc(F)cc2F)nc1-c1ccccc1C`: the activity score (negative = inhibition) is 6.14% (inactive).

In the case of `CN(CCC1CCOCC1)C(=O)CC1C(=O)NCCN1Cc1cccc(F)c1` (stereo not given), the activity score (negative = inhibition) was -0.992% (inactive).

As to `O=C(CCCN1C(=O)CSc2ncccc21)N1CCN(c2cccc(C(F)(F)F)c2)CC1`, the activity score (negative = inhibition) is -4.32% (inactive).

On to `CNC(=O)NC(=O)C(OC(=O)c1cccc(S(=O)(=O)N2CCCCC2)c1)c1ccccc1` (stereo not given), for which the activity score (negative = inhibition) is 1.44% (inactive).

Take `CC(C)c1ccc(NC(=O)CCN2C(=O)c3ccc([N+](=O)[O-])cc3C2=O)cc1`: the activity score (negative = inhibition) was -3.13% (inactive).

Regarding `CC1CN(c2nc(Nc3ccccc3)nc(N)c2[N+](=O)[O-])CC(C)O1` (stereo not given), the activity score (negative = inhibition) was -27.9% (inactive).

Regarding `COC(=O)[C@@H]1C[C@@]2(O)[C@H](O)[C@H](O)[C@H](O)C[C@H]2N1Cc1ccc(C)s1`, the activity score (negative = inhibition) is 2.63% (inactive).

Turning to `O=C(Nc1cccc(Cl)c1)Nc1ccccc1NS(=O)(=O)c1cccs1`, the activity score (negative = inhibition) is 1.54% (inactive).

In the case of `COc1ccccc1C(=O)N(C1=NC(C)CS1)c1ccc(Cl)cc1` (stereo not given), the activity score (negative = inhibition) is 6.2% (inactive).

On to `CCOC(=O)C[C@H]1c2ccc(C(F)(F)F)cc2S(=O)(=O)N1c1ccccc1`, for which the activity score (negative = inhibition) is 3.21% (inactive).

Turning to `OCCCNc1nc(-c2ccccc2)c2cc(Cl)ccc2n1`, the activity score (negative = inhibition) was 0.00658% (inactive).

As to `O=C1C(=O)N(CCCN2CCOCC2)C(c2ccc([N+](=O)[O-])cc2)/C1=C(\O)c1ccc2c(c1)OCCO2` (stereo not given), the activity score (negative = inhibition) was 1.45% (inactive).

With `Nc1nc(CC(=O)CSc2ccc(Cl)cc2)nc(Nc2ccc(F)cc2)n1`, the activity score (negative = inhibition) was 0.55% (inactive).

Consider `CCOC(=O)C1=C(CC)Nc2ccccc2N=C1NC(=O)c1cccc(S(=O)(=O)N2CCCC2)c1`, for which the activity score (negative = inhibition) was 3.96% (inactive).

Turning to `CC(=O)c1ccc(NC(=S)N(Cc2ccccc2)C(C)C2CC2)cc1` (stereo not given), the activity score (negative = inhibition) is -0.731% (inactive).

Turning to `Cc1ccn2c(=O)c(NC(=O)c3cccc4ccccc34)c(C)nc2c1`, the activity score (negative = inhibition) is -0.598% (inactive).

On to `CCS(=O)(=O)c1ccc(-c2cccc(NC(=O)c3ccc(Br)o3)c2)nn1`, for which the activity score (negative = inhibition) is 2.73% (inactive).

`COC(=O)c1ccc2c(C(C)(C)O)c(C(C)(C)O)[nH]c2c1`: the activity score (negative = inhibition) was 0.923% (inactive).

With `Cc1ccc(S(=O)(=O)/N=S(\C)C(C)C)cc1` (stereo not given), the activity score (negative = inhibition) was -3.78% (inactive).

For `COc1ccccc1NC(=O)CCC(=O)N1CC(C)Oc2ccc(C)cc21` (stereo not given), the activity score (negative = inhibition) is -0.0566% (inactive).

Consider `O=C(Nc1ccccc1)Nc1nnc(COc2ccccc2F)s1`, for which the activity score (negative = inhibition) is 0.847% (inactive).

With `CC(=O)N1CCSc2ccc(S(=O)(=O)N3CCC(C)CC3)cc21`, the activity score (negative = inhibition) is 1.34% (inactive).

As for `NNC(=O)c1nnn(-c2nonc2N)c1CN1CCCC1`, the activity score (negative = inhibition) was 2.11% (inactive).

Consider `O=C(NCc1ccco1)C1CCCN1S(=O)(=O)c1ccccc1C(F)(F)F` (stereo not given), for which the activity score (negative = inhibition) is 1.38% (inactive).

In the case of `O=C(C1CCN(S(=O)(=O)Cc2ccccc2)CC1)N1CCCc2ccccc21`, the activity score (negative = inhibition) is 4.16% (inactive).

Take `CCCCC1S/C(=N/N=C/c2cccs2)NC1=O` (stereo not given): the activity score (negative = inhibition) is 0.416% (inactive).

Turning to `CC(C)(C)c1ccc(C(=O)NNC(=O)Cc2ccccc2)cc1`, the activity score (negative = inhibition) is -1.05% (inactive).

As to `O=[N+]([O-])c1ccc(NCCCN2CCOCC2)c(Cl)c1`, the activity score (negative = inhibition) is -5.04% (inactive).

Take `COc1ccc(N(CC(=O)N2CCCCCC2)S(=O)(=O)c2ccccc2)cc1`: the activity score (negative = inhibition) was -4.12% (inactive).

For `Cc1nc(C)c(-c2nnc(-c3cccc(S(=O)(=O)N(C)C)c3)o2)cc1C(=O)NN`, the activity score (negative = inhibition) was -3.56% (inactive).

With `CC(C)Nc1nnc(SC(C)C(=O)N(C)C2CCCCC2)s1` (stereo not given), the activity score (negative = inhibition) is -10.4% (inactive).

As for `CSC1=NC2(C)CCCCC2C12C=CC(=O)C=C2` (stereo not given), the activity score (negative = inhibition) is 2.87% (inactive).

Consider `O=C(N/N=C/c1ccccc1O)/C(=C/c1ccccc1)CCO`, for which the activity score (negative = inhibition) is 0.241% (inactive).

`Nc1nc(NCCCN2CCOCC2)nc(Nc2ccccc2)c1[N+](=O)[O-]`: the activity score (negative = inhibition) was -73.5% (active).

Take `Cc1ccc([N+](=O)[O-])cc1S(=O)(=O)N1CCCN(C)CC1`: the activity score (negative = inhibition) is -1.01% (inactive).

With `CCN(CC)S(=O)(=O)c1ccc2c3c(cccc13)C(=O)S2`, the activity score (negative = inhibition) is -2.37% (inactive).

As to `COc1ccc(-c2ccc(OC(=O)NC3CCS(=O)(=O)C3)cc2)cc1` (stereo not given), the activity score (negative = inhibition) is 1.32% (inactive).
